This is a sample that favours compounds with a hit; in the whole collection about 2% have one here.
FGF22 binding = binders of human FGF22 protein, primary screen, FGF22 synaptogenesis inhibitor project, biophysical, thermal shift, single point; Fibroblast growth factor 22 (Homo sapiens), Q9HCT0; recombinant FGF22 thermal shift, SYPRO orange fluorescence; percent of sucrose octasulfate shift, DMSO zero; activity (Tm shift, normalised), % at 9.99 µM; 340,000 compounds, 1.5% hits; AID 651658, 2012;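 active means mean Tm shift, scaled 0 neutral to 100 positive control, at about 1.3% or above, every replicate too, limit read from the data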
Target sequence (Q9HCT0 whole entry, looked up): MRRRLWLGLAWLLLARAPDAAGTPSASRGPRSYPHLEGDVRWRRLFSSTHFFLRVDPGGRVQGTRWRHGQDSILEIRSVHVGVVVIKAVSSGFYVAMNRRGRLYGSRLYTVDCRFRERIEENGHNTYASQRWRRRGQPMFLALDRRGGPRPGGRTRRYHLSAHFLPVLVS
ABCB6 inh MLPCN = ABCB6 transporter inhibitors, primary screen, K562-ABCB6 cells, flow cytometry, MLPCN library | ATP-binding cassette sub-family B member 6 (Homo sapiens), Q9NP58 | AID 602162, 2011 | fluorescence ratio to DMSO, % at 10 µM | 360,000 compounds, 0.19% hits | K562-ABCB6 porphyrin accumulation, 1 h; hits give low values;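 active means fluorescence ratio to DMSO below 75%, the collection mean minus 3 SD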;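 further: signal is porphyrin accumulated inside mitochondria; 100% equals median channel fluorescence of DMSO control wells; lower ratio means ABCB6 inhibition with less porphyrin fluorescence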
MT1-MMP act inh = blockers of MT1-MMP proenzyme processing, primary screen, HT1080 RFP-PRO-GFP cells, GFP/RFP fluorescence; Matrix metalloproteinase-14 (Homo sapiens), P50281; GFP/RFP ratio change, % at 20 µM; GFP/RFP ratio fluorescence, overnight; percent of plate control window, DMSO zero; AID 651647, 2012; 360,000 compounds, 0.061% hits;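 active means GFP/RFP ratio change of at least 30% with cell ATP level not reduced by more than half and red fluorescence within 50% of control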
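Assay system: HT1080 RFP-PRO-GFP cells. Benchmarks: DMSO vehicle wells and RFP-L50D-GFP reporter cell wells. Times: overnight cell settling, then overnight compound exposure, 37 °C, 5% CO2. Compound: 20 µM single dose, 1% DMSO. Read-out basis: GFP/RFP fluorescence ratio.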
Granule exo inh = LAMP-1 surface exposure blockers, TALL-104 cells – cell-based, flow cytometry, MLPCN library, primary screen; inhibition, % at 10 µM; TALL-104 LAMP-1 surface exposure; cells stimulated with thapsigargin and PMA; AID 651702, 2012; 360,000 compounds, 0.66% hits;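 active means inhibition above about 55%, limit read from the data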
VLA-4 inh = inhibition in human VLA-4 binding assay, primary screen, VLA-4 allosteric modulator project, MLPCN library, flow cytometry, VLA-4 expressing cells. Integrin alpha-4 (Homo sapiens), P13612. ligand binding flow cytometry. inhibition, % (about 7 µM as worked out from the volumes in the protocol). 330,000 compounds, 0.2% hits. AID 2557, 2010; in the data active means inhibition above about 50%
DAGLB inh = DAGLB lipase inhibitors, primary screen, biochemical, fluorescence, HTS | HEK293T DAGLB membrane lysate, EnzChek fluorogenic substrate | Diacylglycerol lipase-beta (Homo sapiens), Q8NCG7 | AID 504411, 2011 | inhibition, % at 5.17 µM | 340,000 compounds, 0.059% hits; in the data active means inhibition above about 34%;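 further: 0% = enzyme with vehicle and 100% = wells lacking enzyme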
An asterisk follows results filed as active; ? = inconclusive; . = no result given.

SMILES	FGF22 binding	ABCB6 inh MLPCN	MT1-MMP act inh	Granule exo inh	VLA-4 inh	DAGLB inh
O=C(Nc1ccc(N2CCCC2)c(Cl)c1)c1ccc([N+](=O)[O-])o1	43*	97	-11	-2	.	14
Cc1ccc(C(=O)O)cc1NC(=S)NC(=O)c1ccc(-c2ccccc2)cc1	43*	101	8	-2	6	4
C[C@@H]1CN([C@@H](C)CO)C(=O)c2cc(C#Cc3ccccn3)cnc2O[C@H]1CN(C)CC1CCCC1	0	.	.	.	.	.
COc1ccccc1-c1ccc2c(c1)O[C@H](CN(C)Cc1ccc3c(c1)OCO3)[C@H](C)CN([C@H](C)CO)S2(=O)=O	0	.	.	.	.	.
COc1ccc(N2C(=O)CC(Nc3ccc(C(=O)O)cc3)C2=O)cc1OC (centres undefined)	43*	102	0	-4	-8	-1
CCN(CC(=O)Nc1cc(Cl)ccc1C)C(=O)COc1ccccc1F	44*	102	-1	-1	-1	-1
c1ccc([C@H]2CN3C(=N2)Sc2ccccc23)cc1	45*	96	1	9	2	-10
O=C(C[C@H]1C=C[C@@H](NC(=O)Nc2ccc(F)cc2)[C@H](CO)O1)NCCN1CCCC1	0	.	.	.	.	.
CC(C)(C)[C@@H]1C=C(C(=O)O)O[C@H](OCCCCO)C1	0	96	-1	-1	.	0
O=C(Cc1ccccc1)N1C[C@H]2[C@@H](c3ccccc31)[C@H](CO)N2C(=O)C1CCCC1	0	.	.	.	.	.
O=C1CNC(=S)N1Cc1ccccc1	43*	101	-10	-3	8	0
COc1ccc(-c2cc(N3CCN(CCO)CC3)n3nccc3n2)cc1	0	96	4	-8	.	.
Cc1noc(C)c1NC(=O)N(C)C[C@@H]1Oc2ccc(NC(=O)Nc3ccc(C(F)(F)F)cc3)cc2CC(=O)N([C@@H](C)CO)C[C@@H]1C	0	.	.	.	.	.
C[C@H](CO)N1C[C@H](C)[C@H](CN(C)C(=O)Nc2ccccc2)Oc2c(NC(=O)Nc3ccc(F)cc3)cccc2C1=O	-1	.	.	.	.	.
O=C1c2ccccc2C(=O)N1CCCCc1cn(C[C@H]2CC[C@@H]([C@@H]3CC[C@H](Cn4cc(CCCCN5C(=O)c6ccccc6C5=O)nn4)O3)O2)nn1	0	96	-7	-1	-5	-1
O=C(CSCCO)Nc1ccccc1	.	98	16	0	14	-1
COc1cc(NC(=O)c2ccc(Cl)cc2)c(OC)cc1NC(=O)CN1CCCCC1	1	94	5	0	10	.
O=C(CC(c1ccc(F)cc1)c1ccco1)N1CCCC1 (centres undefined)	.	104	0	-4	4	2
COc1cccc(-c2sc3ccc(OC)cc3c2-c2cc(F)cc(OC)c2)c1	0	94	-1	2	-11	-14
O=C(Cn1cnc([N+](=O)[O-])c1)Nc1ccc(F)c(Cl)c1	0	96	-4	-5	.	1
COc1ccc(Cl)cc1-n1c(=S)sc2c(=O)[nH]c(SCC(=O)C(C)(C)C)nc21	1	98	4	3	-5	13
C[C@@H]1CN([C@H](C)CO)S(=O)(=O)c2ccc(C#Cc3cccc(F)c3)cc2O[C@H]1CN(C)C(=O)NC1CCCCC1	0	.	.	.	.	.
CN(C)CC(=O)N1[C@H](C#N)[C@@H](c2ccc(-c3cccc(C(=O)N(C)C)c3)cc2)[C@@H]1CO	0	.	.	.	.	.
CCN(Cc1ccccc1)C(=O)CSc1nncn1C	43*	102	1	-2	-7	-2
CCOC(=O)C1C(c2cccc([N+](=O)[O-])c2)C2C(=O)NN=C2CC1(C)O (centres undefined)	43*	100	2	1	6	1
SMILES	FGF22 binding	ABCB6 inh MLPCN	MT1-MMP act inh	Granule exo inh	VLA-4 inh	DAGLB inh
O=C(c1cccs1)N1CCN=C1SCc1ccccc1F	43*	95	2	0	4	-2
Cc1ccc(OCCOC(=O)c2c(-c3ccccc3)noc2C)cc1	0	95	1	73*	-2	-23
COC(=O)Cc1[nH]n(-c2nc3ccccc3s2)c(=O)c1C(C)=Nc1ccc(C)cc1	2.5*	98	4	-1	12	1
C/C(=N/NC(=O)c1ccco1)c1cccc(NC(=O)c2ccc(C)s2)c1	1.5*	99	1	-7	19	-3
Cn1c(-c2csc(-c3ccccc3)n2)n[nH]c1=S	44*	?	-2	-2	6	-1
C[C@@H]1CN([C@H](C)CO)C(=O)c2cc(-c3ccncc3)cnc2O[C@@H]1CN(C)C(=O)c1ccc(F)cc1	0	.	.	.	.	.
Cc1cc(OCC(=O)N2CCc3ccccc3C2)c(C)cc1Br	18*	199	1	36	5	-5
COc1ccc2c3c(n(C)c2c1)[C@@H](CO)N(C)CC31CN(S(C)(=O)=O)C1	0	.	.	.	.	.
Cc1nn(C)c(Cl)c1/C=N/OC(=O)c1ccccc1	0	103	-3	-2	16	-8
C[C@@H](C(=O)NCCc1c[nH]c2ccccc12)[C@@H]1C[C@@]1(C)[C@@H](NC(=O)OCc1ccccc1)c1ccccc1	0	74*	-4	1	-4	3
COC1CCN(C(=O)CC2C(=O)NCCN2CC2CCCCC2)CC1 (centres undefined)	43*	103	-5	1	12	-4
CN(C)CC(=O)N[C@@H]1CC[C@H](CCn2cc(C3CCCC3)nn2)O[C@@H]1CO	0	.	.	.	.	.
COc1ccc(CCNC(=O)/C(C#N)=C2\N=C(NC(=O)c3ccco3)c3ccccc32)cc1	.	101	2	84*	7	.
CCOc1ccc(C(=O)Nc2cccc(C(C)=O)c2)cc1[N+](=O)[O-]	43	94	0	2	2	-5
C[C@H](CO)N1C[C@H](C)[C@@H](CN(C)Cc2ccc3c(c2)OCO3)Oc2ccc(NC(=O)Cc3ccccc3)cc2CC1=O	0	.	.	.	.	.
CCCC#Cc1cnc2c(c1)C(=O)N([C@@H](C)CO)C[C@H](C)[C@H](CN(C)S(C)(=O)=O)O2	0	.	.	.	.	.
CS(=O)(=O)NN1C(=O)c2ccccc2NC12CCCC2	43*	94	7	-1	22	2
